Reference: ChEMBL document CHEMBL4406880, “Design, synthesis, and bioactivity of dihydropyrimidine derivatives as kinesin spindle protein inhibitors” (Bioorg Med Chem, 2019)

What was measured:
Type in all cases: functional
RXF 393 = assay: Growth inhibition of human RXF393 cells assessed as growth percentage at 10 uM incubated for 48 hrs by sulforhodamine B assay relative to control; settings: RXF 393, 48 h, read-out: Activity
Method in brief: (§1)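 NCI-60 single-dose screen. Cells were grown in RPMI 1640 with 5% FBS and 2 mM L-glutamine and plated at 5,000–40,000 cells/well. After an overnight preincubation at 37 °C in 5% CO2, compound was added at a final 10 µM from a DMSO stock, with DMSO/PBS controls. After 48 h, cells were TCA-fixed and stained with 0.4% SRB, and absorbance was read at 515 nm. Growth is given as a percentage of untreated control.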

T47D = assay: Growth inhibition of human T47D cells assessed as growth percentage at 10 uM incubated for 48 hrs by sulforhodamine B assay relative to control; settings: read-out: Activity; method in brief: as §1
NCI-H460 = assay: Growth inhibition of human NCI-H460 cells assessed as growth percentage at 10 uM incubated for 48 hrs by sulforhodamine B assay relative to control; settings: NCI-H460, 48 h, read-out: Activity
Method in brief: (§2)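 NCI-60 one-dose screen. Cells in RPMI 1640 with 5% FBS and 2 mM L-glutamine, seeded at 5,000–40,000 cells/well according to doubling time, and preincubated overnight at 37 °C, 5% CO2. A time-zero plate was TCA-fixed at drug addition. Compound from DMSO stock, final 10 µM, 48 h; DMSO vehicle controls. Fixation with TCA, 10% final (16% for suspension cells). SRB stain, Tris solubilization, A515. Result given as % growth versus untreated cells.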

NCI-H322M = assay: Growth inhibition of human NCI-H322M cells assessed as growth percentage at 10 uM incubated for 48 hrs by sulforhodamine B assay relative to control; settings: read-out: Activity; method in brief: as §2
OVCAR-8 = assay: Growth inhibition of human OVCAR8 cells assessed as growth percentage at 10 uM incubated for 48 hrs by sulforhodamine B assay relative to control; settings: OVCAR-8, 48 h, read-out: Activity; method in brief: as §1
SK-OV-3 = assay: Growth inhibition of human SKOV3 cells assessed as growth percentage at 10 uM incubated for 48 hrs by sulforhodamine B assay relative to control; settings: SK-OV-3, 48 h, read-out: Activity; method in brief: as §1
HOP-92 = assay: Growth inhibition of human HOP92 cells assessed as growth percentage at 10 uM incubated for 48 hrs by sulforhodamine B assay relative to control; settings: HOP-92, 48 h, read-out: Activity; method in brief: as §2
COLO 205 = assay: Growth inhibition of human COLO205 cells assessed as growth percentage at 10 uM incubated for 48 hrs by sulforhodamine B assay relative to control; settings: COLO 205, 48 h, read-out: Activity
Method in brief: (§3)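 NCI-60 one-dose screen: cells in RPMI 1640 with 5% FBS and 2 mM L-glutamine, plated at 5,000–40,000 cells/well and preincubated 24 h at 37 °C, 5% CO2. Compound is added from a DMSO stock to a final 10 µM and incubated 48 h. Cells are TCA-fixed and stained with sulforhodamine B, read at 515 nm. Output is % growth versus untreated control, with a time-zero plate.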

HT-29 = assay: Growth inhibition of human HT-29 cells assessed as growth percentage at 10 uM incubated for 48 hrs by sulforhodamine B assay relative to control; settings: HT-29, 48 h, read-out: Activity; method in brief: as §2
TK-10 = assay: Growth inhibition of human TK10 cells assessed as growth percentage at 10 uM incubated for 48 hrs by sulforhodamine B assay relative to control; settings: TK-10, 48 h, read-out: Activity; method in brief: as §1
SN12C = assay: Growth inhibition of human SN12C cells assessed as growth percentage at 10 uM incubated for 48 hrs by sulforhodamine B assay relative to control; settings: read-out: Activity; method in brief: as §1
ACHN = assay: Growth inhibition of human ACHN cells assessed as growth percentage at 10 uM incubated for 48 hrs by sulforhodamine B assay relative to control; settings: read-out: Activity; method in brief: as §3
MDA-MB-468 = assay: Growth inhibition of human MDA-MB-468 cells assessed as growth percentage at 10 uM incubated for 48 hrs by sulforhodamine B assay relative to control; settings: MDA-MB-468, 48 h, read-out: Activity; method in brief: as §2
Malme-3M = assay: Growth inhibition of human MALME-3M cells assessed as growth percentage at 10 uM incubated for 48 hrs by sulforhodamine B assay relative to control; settings: read-out: Activity; method in brief: as §2
IGROV-1 = assay: Growth inhibition of human IGROV1 cells assessed as growth percentage at 10 uM incubated for 48 hrs by sulforhodamine B assay relative to control; settings: IGROV-1, 48 h, read-out: Activity; method in brief: as §2
NCI-H23 = assay: Growth inhibition of human NCI-H23 cells assessed as growth percentage at 10 uM incubated for 48 hrs by sulforhodamine B assay relative to control; settings: NCI-H23, 48 h, read-out: Activity; method in brief: as §2
UO-31 = assay: Growth inhibition of human UO31 cells assessed as growth percentage at 10 uM incubated for 48 hrs by sulforhodamine B assay relative to control; settings: UO-31, 48 h, read-out: Activity; method in brief: as §1
MDA-MB-435 = assay: Growth inhibition of human MDA-MB-435 cells assessed as growth percentage at 10 uM incubated for 48 hrs by sulforhodamine B assay relative to control; settings: MDA-MB-435, 48 h, read-out: Activity; method in brief: as §2
SF-268 = assay: Growth inhibition of human SF268 cells assessed as growth percentage at 10 uM incubated for 48 hrs by sulforhodamine B assay relative to control; settings: SF-268, 48 h, read-out: Activity; method in brief: as §1
PC-3 = assay: Growth inhibition of human PC3 cells assessed as growth percentage at 10 uM incubated for 48 hrs by sulforhodamine B assay relative to control; settings: PC-3, 48 h, read-out: Activity; method in brief: as §1
786-0 = assay: Growth inhibition of human 786-0 cells assessed as growth percentage at 10 uM incubated for 48 hrs by sulforhodamine B assay relative to control; settings: 786-0, 48 h, read-out: Activity; method in brief: as §3
HCC 2998 = assay: Growth inhibition of human HCC2998 cells assessed as growth percentage at 10 uM incubated for 48 hrs by sulforhodamine B assay relative to control; settings: HCC 2998, 48 h, read-out: Activity; method in brief: as §3
MOLT-4 = assay: Growth inhibition of human MOLT4 cells assessed as growth percentage at 10 uM incubated for 48 hrs by sulforhodamine B assay relative to control; settings: MOLT-4, 48 h, read-out: Activity; method in brief: as §2
SW-620 = assay: Growth inhibition of human SW620 cells assessed as growth percentage at 10 uM incubated for 48 hrs by sulforhodamine B assay relative to control; settings: SW-620, 48 h, read-out: Activity; method in brief: as §1
SK-MEL-28 = assay: Growth inhibition of human SK-MEL-28 cells assessed as growth percentage at 10 uM incubated for 48 hrs by sulforhodamine B assay relative to control; settings: SK-MEL-28, 48 h, read-out: Activity; method in brief: as §1
NCI/ADR-RES = assay: Growth inhibition of human NCI/ADR-RES cells assessed as growth percentage at 10 uM incubated for 48 hrs by sulforhodamine B assay relative to control; settings: read-out: Activity; method in brief: as §2

| SMILES | growth at 10 µM (RXF 393) [%] | growth at 10 µM (T47D) [%] | growth at 10 µM (NCI-H460) [%] | growth at 10 µM (NCI-H322M) [%] | growth at 10 µM (OVCAR-8) [%] | growth at 10 µM (SK-OV-3) [%] | growth at 10 µM (HOP-92) [%] | growth at 10 µM (COLO 205) [%] | growth at 10 µM (HT-29) [%] | growth at 10 µM (TK-10) [%] | growth at 10 µM (SN12C) [%] | growth at 10 µM (ACHN) [%] | growth at 10 µM (MDA-MB-468) [%] | growth at 10 µM (Malme-3M) [%] | growth at 10 µM (IGROV-1) [%] | growth at 10 µM (NCI-H23) [%] | growth at 10 µM (UO-31) [%] | growth at 10 µM (MDA-MB-435) [%] | growth at 10 µM (SF-268) [%] | growth at 10 µM (PC-3) [%] | further results |
| --- | --- | --- | --- | --- | --- | --- | --- | --- | --- | --- | --- | --- | --- | --- | --- | --- | --- | --- | --- | --- | --- |
| CC(=O)C1=C(C)NC(=O)NC1c1ccc2c(c1)OCO2 (racemic) | 95.2 | 91.8 | 114 | 104 | 103 | 103 | 102 | 104 | 104 | 103 | 102 | 108 | 105 | 104 | 103 | 101 | 83.4 | 105 | 107 | 99 | growth at 10 µM (786-0): 105%; growth at 10 µM (HCC 2998): 107%; growth at 10 µM (MOLT-4): 103%; growth at 10 µM (SW-620): 104%; growth at 10 µM (SK-MEL-28): 115%; growth at 10 µM (NCI/ADR-RES): 106% |
| CC1=C(C(=O)c2ccccc2)C(c2ccc3c(c2)OCO3)NC(=S)N1 (racemic) | 59.5 | 67.9 | 8.05 | 67.7 | 46.7 | 51.6 | 92.3 | 47.6 | 18.5 | 66 | 51.4 | 45.5 | 54.3 | 54.5 | 46.1 | 48 | 55.7 | -49.5 | 75.8 | 61.5 | growth at 10 µM (786-0): 58.9%; growth at 10 µM (HCC 2998): 62.2%; growth at 10 µM (MOLT-4): 36.6%; growth at 10 µM (SW-620): 24.2%; growth at 10 µM (SK-MEL-28): 70.9%; growth at 10 µM (NCI/ADR-RES): 43.3% |
| CC(=O)C1=C(C)NC(=S)NC1c1ccc2c(c1)OCO2 (racemic) | 102 | 96.2 | 109 | 112 | 103 | 102 | 92.5 | 109 | 106 | 97.6 | 104 | 103 | 113 | 108 | 104 | 107 | 81 | 103 | 100 | 98.1 | growth at 10 µM (786-0): 103%; growth at 10 µM (HCC 2998): 108%; growth at 10 µM (MOLT-4): 98.8%; growth at 10 µM (SW-620): 106%; growth at 10 µM (SK-MEL-28): 116%; growth at 10 µM (NCI/ADR-RES): 112% |
| CC1=C(C(=O)c2ccccc2)C(c2ccc3c(c2)OCO3)NC(=O)N1 (racemic) | 109 | 91.2 | 114 | 99.5 | 99.3 | 109 | 92.4 | 114 | 105 | 99 | 97 | 108 | 109 | 91.7 | 90.6 | 107 | 80.6 | 90.1 | 100 | 103 | growth at 10 µM (786-0): 99.5%; growth at 10 µM (HCC 2998): 111%; growth at 10 µM (MOLT-4): 103%; growth at 10 µM (SW-620): 98.5%; growth at 10 µM (SK-MEL-28): 117%; growth at 10 µM (NCI/ADR-RES): 103% |
| COCCOC(=O)C1=C(C)NC(=O)NC1c1ccc2c(c1)OCO2 (racemic) | 94.6 | 98.4 | 105 | 107 | 99.3 | 98.8 | 112 | 102 | 102 | 100 | 102 | 107 | 106 | 99.8 | 103 | 92 | 87.3 | 101 | 98 | 98.8 | growth at 10 µM (786-0): 102%; growth at 10 µM (HCC 2998): 101%; growth at 10 µM (MOLT-4): 101%; growth at 10 µM (SW-620): 97%; growth at 10 µM (SK-MEL-28): 112%; growth at 10 µM (NCI/ADR-RES): 104% |
| CC1=C(C(=O)OCc2ccccc2)C(c2ccc3c(c2)OCO3)NC(=O)N1 (racemic) | 102 | 89.2 | 109 | 104 | 101 | 105 | 92.3 | 116 | 109 | 101 | 101 | 99.4 | 92 | 101 | 97.2 | 101 | 83.1 | 103 | 99.8 | 84.5 | growth at 10 µM (786-0): 99.1%; growth at 10 µM (HCC 2998): 116%; growth at 10 µM (MOLT-4): 104%; growth at 10 µM (SW-620): 109%; growth at 10 µM (SK-MEL-28): 110%; growth at 10 µM (NCI/ADR-RES): 97.7% |
| CC(=O)N1C(=S)NC(C)=C(C(=O)OC(C)C)C1c1ccc2c(c1)OCO2 (racemic) | 111 | 70.4 | 110 | 99.5 | 96.4 | 104 | 78.1 | 99.5 | 105 | 103 | 93.1 | 106 | 104 | 98.4 | 106 | 100 | 91.3 | 102 | 100 | 87.2 | growth at 10 µM (786-0): 102%; growth at 10 µM (HCC 2998): 110%; growth at 10 µM (MOLT-4): 95.2%; growth at 10 µM (SW-620): 102%; growth at 10 µM (SK-MEL-28): 111%; growth at 10 µM (NCI/ADR-RES): 103% |
